{"data": "Assay results collected from several papers", "note": "Protocols differ between the studies behind these lines."}
{"SMILES": "CN(C(=O)n1cnc(-c2ccc[n+]([O-])c2)c1)C1CCCCC1", "test system": "male cynomolgus monkey, plasma", "conditions": "oral, 0.1 mg/kg", "quantity": "AUC(0-t)", "value": "96 ng·h/mL"}
{"SMILES": "CCOP(=O)(OCC)[C@@H]1C[C@@H](n2cc(-c3ccccc3F)nn2)ON1C", "target or system": "human T-lymphocyte", "assay": "cell growth or viability", "conditions": "72 h", "quantity": "CC50", "value": "> 250 µM"}
{"SMILES": "COc1cc(OC)c2nccc(N3CCc4c(cc(Cn5ccnc5)cc4-c4cn(C)nc4C(F)(F)F)C3=O)c2c1", "test system": "male CD-1 mouse, plasma", "conditions": "intravenous, 3 mg/kg", "quantity": "MRT(0-inf)", "value": "0.5 h"}
{"SMILES": "CCN(CC)C(=O)[C@@]1(c2ccccc2)C[C@H]1CN", "test system": "male cynomolgus monkey, plasma", "conditions": "oral, 30 mg/kg", "quantity": "AUC(0-inf)", "value": "40100 ng·h/mL"}
{"SMILES": "CCCCCCn1c(-c2cccc(Cl)c2)n[nH]c1=S", "target or system": "HepG2", "assay": "cell growth or viability, resazurin", "conditions": "10 µM, 24 h", "quantity": "viability", "value": "103%"}
{"SMILES": "COc1ccc2nccc(N3CCc4c(cc(Cn5ccnc5)cc4-c4cn(C)nc4C(F)(F)F)C3=O)c2c1", "test system": "male CD-1 mouse, plasma", "conditions": "oral, 50 mg/kg", "quantity": "MRT(0-inf)", "value": "2.3 h"}
{"SMILES": "CC(C)(Nc1nc(-c2ccccn2)nc2ccccc12)c1ccccn1", "test system": "female BALB/c mouse, plasma", "conditions": "oral, 50 mg/kg", "quantity": "MRT(0-t)", "value": "6.8 h"}
{"SMILES": "COc1ccc2c(c1)c1c(n2CO)CN2CCc3cc(OCc4ccccc4)c(OC)cc3C2C1 (stereo not drawn)", "target or system": "HepG2", "assay": "cell growth or viability", "conditions": "5 µM, 24 h", "quantity": "viability", "value": "100%"}
{"SMILES": "CCc1cc(C(=O)NC)c2nccc(N3CCc4c(cc(Cn5ccnc5)cc4-c4cn(C)nc4C(F)(F)F)C3=O)c2c1", "test system": "male CD-1 mouse, plasma", "conditions": "oral, 150 mg/kg", "quantity": "MRT(0-inf)", "value": "2.8 h"}
{"SMILES": "C/C=C/C[C@H](C)[C@@H](OC)[C@@H](C)[C@H](O)C[C@H]1OC(=O)C=C[C@H]1CC", "assay": "metabolic stability", "test system": "human, liver microsomes", "quantity": "half-life", "value": "< 7 min"}
{"SMILES": "Cc1ccc2cncc(N3CCc4c(cc(Cn5ccnc5)cc4-c4cn(C)nc4C(F)(F)F)C3=O)c2c1", "test system": "male CD-1 mouse, plasma", "conditions": "oral, 50 mg/kg", "quantity": "MRT(0-inf)", "value": "3.5 h"}
{"SMILES": "c1ccc(-c2nc(N3CCC(c4ccccn4)C3)c3ccccc3n2)nc1 (stereo not drawn)", "test system": "female BALB/c mouse, plasma", "conditions": "oral, 12.5 mg/kg", "quantity": "MRT(0-inf)", "value": "5.9 h"}
